Consider 16 molecules from ChEMBL document CHEMBL4392876, “Natural-Product-Inspired Compounds as Countermeasures against the Liver Carcinogen Aflatoxin B1” (J Nat Prod, 2019).

The source made the active and inactive calls. No cut-off for these calls is given here.

Series [1] relates to HepG2. The experiment in a line: Protection against AfB1-induced toxicity in human HepG2 cells assessed as live cell area at 0.5 uM measured after 48 hrs by calcein-AM/Hoechst 33342 staining based high-content imaging analysis relative to control. Type of series: functional.
The subject of series [2] is HepG2. The experiment in a line: Protection against AfB1-induced toxicity in human HepG2 cells assessed as increase in live cell area at >0.5 uM measured after 48 hrs by calcein-AM/Hoechst 33342 staining based high-content imaging analysis relative to control. Type of series: functional.
Series [3] relates to HepG2. The experiment in a line: Toxicity in human HepG2 cells measured after 48 hrs by calcein-AM/Hoechst 33342 staining based high-content imaging analysis. Particulars: hepg2, 48 h. The series is classed as cell-based.
For series [4], the system named is HepG2. The experiment in a line: Protection against AfB1-induced toxicity in human HepG2 cells assessed as live cell area at 5 uM measured after 48 hrs by calcein-AM/Hoechst 33342 staining based high-content imaging analysis relative to control. Type of series: functional.
Series [5] concerns HepG2. The experiment in a line: Protection against AfB1-induced toxicity in human HepG2 cells assessed as increase in live cell area at >5 uM measured after 48 hrs by calcein-AM/Hoechst 33342 staining based high-content imaging analysis relative to control. Type of series: functional.
The test system of series [6] is HepG2. The experiment in a line: Protection against AfB1-induced toxicity in human HepG2 cells assessed as live cell area at 50 uM measured after 48 hrs by calcein-AM/Hoechst 33342 staining based high-content imaging analysis relative to control. Type of series: functional.
For series [7], the system named is HepG2. The experiment in a line: Protection against AfB1-induced toxicity in 3D-spheroids of human HepG2 cells assessed as live cell area at 10 uM measured after 3 days by calcein-AM/Hoechst 33342 staining based high-content imaging analysis relative to control. Type of series: functional. The gist of the method: (§1)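 HepG2 spheroids: 1000 cells/well in ultralow-attachment plates, grown 4 days to tight spheroids, then test compounds (10 μM) plus AfB1 in complete EMEM for 3 further days. Calcein AM/Hoechst staining and high-content imaging of viability and live spheroid size. Live cell area relative to DMSO vehicle-only spheroids; n = 3.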

Series [8] deals with HepG2. The experiment in a line: Protection against AfB1-induced morphological changes in 3D-spheroids of human HepG2 cells up to 10 uM measured after 3 days by calcein-AM/Hoechst 33342 staining based microscopic analysis. The series is classed as functional, cell-based. Summed up:
as §1

The test system of series [9] is HepG2. Kind of series: Protection against AfB1-induced toxicity in human HepG2 cells assessed as live cell area at 12.5 uM measured after 48 hrs by calcein-AM/Hoechst 33342 staining based high-content imaging analysis relative to control. The series is classed as functional.
Series [10] relates to HepG2. Kind of series: Protection against AfB1-induced toxicity in human HepG2 cells assessed as increase in live cell area at >12.5 uM measured after 48 hrs by calcein-AM/Hoechst 33342 staining based high-content imaging analysis relative to control. The series is classed as functional.
For series [11], the system named is HepG2. Kind of series: Protection against AfB1-induced toxicity in human HepG2 cells assessed as increase in live cell area measured after 48 hrs by calcein-AM/Hoechst 33342 staining based high-content imaging analysis. The series is classed as functional.
Series [12] concerns HepG2. The experiment in a line: Increase in live cell area in human HepG2 cells measured after 48 hrs by calcein-AM/Hoechst 33342 staining based high-content imaging analysis. The series is classed as functional.

Consider `Cc1cc(O)cc2oc(=O)c3c(O)cc(O)cc3c12` [ALTERNARIOL], for which the “%max” value in [1] is reported as 15.2%. In [2], the result was inactive.
`COc1cc(OC)c2c(O)c3c(=O)cc(C)oc3cc2c1` [RUBROFUSARIN B]: the “%max” value in series [1] is given as 64.9%. The result in series [2] was inactive. Moreover, the Activity entry in series [3] is recorded as “Toxic”.
For the molecule `COC1=C(O)c2c(O)cc(C)c3c(O)cc(O)c(c23)C1=O`, in [4], the “%max” value is 20.5%. In series [5], the outcome was inactive.
On the same counts, the results for `COc1cc(O)cc(OC)c1` are 37% and “inactive”.
As for `COc1cc(C(=O)c2ccccc2)ccc1O`, the “%max” value in series [6] was 60.2%.
The same measure, in the same setting: the same measure for `COc1ccc(C(=O)c2ccc(OC)cc2O)c(O)c1`: 53.9%.
Regarding `CC(C)c1nc(CN(C)C(=O)N[C@H](C(=O)N[C@@H](Cc2ccccc2)C[C@H](O)[C@H](Cc2ccccc2)NC(=O)OCc2cncs2)C(C)C)cs1` [RITONAVIR], the “%max” value in [1] was 72%. Further, in series [2], the outcome was inactive.
Turning to `COC(=O)c1cc(O)cc(OC)c1C(=O)c1c(O)cc(C)cc1OC`, in series [6], the “%max” value is on record as 68.3%.
As for `COc1cc(O)c2c(=O)oc3cc(O)c(O)cc3c2c1`, the “%max” value in [6] is listed as 65.7%. Also, in series [3], the Activity result is listed as “Toxic”.
Consider `COc1ccc(C(=O)NCc2cccnc2)c(O)c1`, for which the “%max” value in series [1] is 33.5%. For the same molecule, the outcome in series [2] was inactive.
Take `COc1cc(O)c2c(=O)c3ccccc3oc2c1`: the Activity was 72% in series [7] and “Toxic” in series [3]. Moreover, in series [4], the “%max” value is 63.9%. In addition, the result in series [5] was inactive. In addition, the result in [8] was Active.
In the case of `COc1cc(O)c2c(=O)oc3cc(O)cc(C)c3c2c1`, the “%max” value in series [6] was 67%. Moreover, the Activity in series [7] is 95%; in [3], “Non-Toxic”. Besides, in series [8], the result was Active.
Turning to `COc1ccc(C(=O)c2ccccc2)c(O)c1` [OXYBENZONE], the “%max” value in series [9] was 61.6%. Also, the outcome in series [10] was inactive.
On to `Cc1c(-c2cnccn2)ssc1=S`, for which the result in [11] and in series [12] was Active.
For `COc1cc(C(O)c2ccccc2)ccc1O` (centres undefined), the “%max” value in [6] is reported as 41%.
With `CC(=O)N[C@@H](CS)C(=O)O`, the result in series [11] and in series [12] was Active.
